These results are taken from ChEMBL document CHEMBL4765242, “Novel Triapine Derivative Induces Copper-Dependent Cell Death in Hematopoietic Cancers” (J Med Chem, 2019).

The subject of one test is KMS-11. The test is described as follows: Potency index, ratio of triapine IC50 to test compound IC50 for human KMS-11 cells assessed as reduction in cell viability incubated for 48 hrs by cell-titer-Glo luminescent cell viability assay. It is filed as functional. A digest of the protocol:
(§1)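 Cells were exposed to increasing concentrations of triapine or of the test compound in parallel. Viability was read by CellTiter-Glo luminescence 48 h after treatment, relative to vehicle-treated cells. IC50 was fitted by non-linear regression to a standard sigmoidal dose-response model, and the index was taken from the two IC50s.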

The subject of the next test is MV4-11. The test is described as follows: Induction of cell death in human MV4-11 cells assessed as reduction in cell viability at 50 nM measured after 48 hrs in presence of Z-VAD by cell-titer-Glo luminescent cell viability assay. In kind it is functional, cell-based.
A further test deals with HL-60. The test can be described thus: Potency index, ratio of triapine IC50 to test compound IC50 for human HL-60 cells assessed as reduction in cell viability incubated for 48 hrs by cell-titer-Glo luminescent cell viability assay. It is filed as functional. A digest of the protocol: as §1
Test [1] has as its target Thioredoxin (Homo sapiens) (UniProt P10599). The test can be described thus: Inhibition of TRX in human MV411 cells at 50 nM incubated for 20 mins in presence of insulin, NADPH and Trx reductase by microplate reader based analysis. It is filed as cell-based. The settings on record: MV4-11. A digest of the protocol: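 Thioredoxin activity was measured in MV4;11 cells exposed to 50 nM compound or DMSO, with read-out of absorbance at 412 nm. Data are representative of three independent experiments.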

Activity calls are given as the source filed them. The calls are words filed in the database; no cut-off is given here.

Chain of Thioredoxin (Homo sapiens) (P10599 whole entry): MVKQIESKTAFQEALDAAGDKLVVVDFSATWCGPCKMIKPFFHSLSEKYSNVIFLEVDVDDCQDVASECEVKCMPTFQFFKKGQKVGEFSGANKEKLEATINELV

In the case of `COc1cc2nc(N/N=C3\CCCc4cccnc43)sc2cc1OC`, the “Ratio IC50” value with KMS-11 and with HL-60 was 10 in each case. Also, the outcome in the test with MV4-11 was Active. The inhibition result in test [1] was “Active”.
